Experiments:
[1] = target: 5-hydroxytryptamine receptor 2C (Homo sapiens, UniProt P28335); assay: Binding affinity to 5HT2C receptor
D(3) dopamine receptor = D(3) dopamine receptor (Homo sapiens, UniProt P35462); assay: Binding affinity to dopamine receptor D3
D(4) dopamine receptor = D(4) dopamine receptor (Homo sapiens, UniProt P21917); assay: Binding affinity to dopamine receptor D4
D(1B) dopamine receptor = D(1B) dopamine receptor (Homo sapiens, UniProt P21918); assay: Binding affinity to dopamine receptor D5
[2] = target: 5-hydroxytryptamine receptor 1D (Homo sapiens, UniProt P28221); assay: Binding affinity to 5HT1D receptor
[3] = target: Delta-type opioid receptor (Homo sapiens, UniProt P41143); assay: Binding affinity to opioid receptor DOR
Mu-type opioid receptor = Mu-type opioid receptor (Homo sapiens, UniProt P35372); assay: Binding affinity to opioid receptor MOR
[4] = Binding affinity to opioid receptor Sigma2
Histamine H2 receptor = Histamine H2 receptor (Homo sapiens, UniProt P25021); assay: Binding affinity to Histamine receptor H2
[5] = target: 5-hydroxytryptamine receptor 2B (Homo sapiens, UniProt P41595); assay: Binding affinity to 5HT2B receptor
[6] = Binding affinity to GABA-A receptor muscimol site
[7] = target: 5-hydroxytryptamine receptor 3A (Homo sapiens, UniProt P46098); assay: Binding affinity to 5HT3 receptor
[8] = target: Muscarinic acetylcholine receptor M2 (Homo sapiens, UniProt P08172); assay: Binding affinity to muscarinic acetylcholine receptor M2
D(1A) dopamine receptor = D(1A) dopamine receptor (Homo sapiens, UniProt P21728); assay: Binding affinity to dopamine receptor D1
[9] = target: 5-hydroxytryptamine receptor 1E (Homo sapiens, UniProt P28566); assay: Binding affinity to 5HT1E receptor
[10] = target: T1, 5-hydroxytryptamine receptor 4 (Homo sapiens, UniProt Q13639); assay: Displacement of [3H]GR113808 from human 5HT4 receptor expressed in HEK293 cells by liquid scintillation counting; format: cell-based
In short: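 Membranes from HEK293 line stably expressing human 5-HT4(b) at high level (5000 fmol/mg). Incubated with 0.3 nM [3H]GR113808 and 21 competitor concentrations in Tris-HCl pH 7.5, EDTA, EGTA, 2 mM MgCl2, ascorbate, 0.1% BSA, 100 µM GTP, room temperature 1 h. Filtered onto PEI-soaked filters, washed, scintillation counted. Ki derived from IC50 via Ki = IC50/(1+L/Kd).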

D(2) dopamine receptor = D(2) dopamine receptor (Homo sapiens, UniProt P14416); assay: Binding affinity to dopamine receptor D2
[11] = target: Sodium-dependent serotonin transporter (Homo sapiens, UniProt P31645); assay: Binding affinity to SERT
Histamine H1 receptor = Histamine H1 receptor (Homo sapiens, UniProt P35367); assay: Binding affinity to Histamine receptor H1
[12] = target: Beta-2 adrenergic receptor (Homo sapiens, UniProt P07550); assay: Binding affinity to beta2 adrenergic receptor
[13] = target: Alpha-2C adrenergic receptor (Homo sapiens, UniProt P18825); assay: Binding affinity to Alpha-2C adrenergic receptor
[14] = target: Sigma non-opioid intracellular receptor 1 (Homo sapiens, UniProt Q99720); assay: Binding affinity to opioid receptor Sigma1
[15] = target: 5-hydroxytryptamine receptor 1A (Homo sapiens, UniProt P08908); assay: Binding affinity to 5HT1A receptor
[16] = target: Alpha-1D adrenergic receptor (Homo sapiens, UniProt P25100); assay: Binding affinity to Alpha-1D adrenergic receptor
[17] = target: Sodium-dependent dopamine transporter (Homo sapiens, UniProt Q01959); assay: Binding affinity to DAT
Histamine H3 receptor = Histamine H3 receptor (Homo sapiens, UniProt Q9Y5N1); assay: Binding affinity to Histamine receptor H3
[18] = target: 5-hydroxytryptamine receptor 5A (Homo sapiens, UniProt P47898); assay: Binding affinity to 5HT5A receptor
[19] = target: 5-hydroxytryptamine receptor 6 (Homo sapiens, UniProt P50406); assay: Binding affinity to 5HT6 receptor
[20] = target: Beta-1 adrenergic receptor (Homo sapiens, UniProt P08588); assay: Binding affinity to beta1 adrenergic receptor
Histamine H4 receptor = Histamine H4 receptor (Homo sapiens, UniProt Q9H3N8); assay: Binding affinity to Histamine receptor H4
[21] = target: Beta-3 adrenergic receptor (Homo sapiens, UniProt P13945); assay: Binding affinity to beta3 adrenergic receptor
[22] = target: Alpha-1B adrenergic receptor (Homo sapiens, UniProt P35368); assay: Binding affinity to Alpha-1B adrenergic receptor
[23] = target: 5-hydroxytryptamine receptor 2A (Homo sapiens, UniProt P28223); assay: Binding affinity to 5HT2A receptor
[24] = Lipophilicity, log D of the compound in octanol buffer at pH 7.4; format: physicochemical
In short: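 Distribution between octanol and aqueous buffer at pH 7.4. Both phases were diluted and ligand concentration in each measured by HPLC. Not determined where micelles formed.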

[25] = target: Kappa-type opioid receptor (Homo sapiens, UniProt P41145); assay: Binding affinity to opioid receptor KOR
[26] = target: T1, 5-hydroxytryptamine receptor 4; assay: Antagonistic activity at human 5HT4 receptor expressed in HEK293 cells assessed as inhibition of 5-HT stimulated ADCY activity after 20 mins; format: functional, cell-based
In short: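 Membranes from HEK293 cells stably expressing human 5-HT4(b) at low level (400 fmol/mg). Adenylyl cyclase activity was stimulated by 1 µM 5-HT with 21 antagonist concentrations, 0.1 mM [α-32P]ATP, 4 mM MgCl2, 1 mM IBMX, GTP and ATP-regenerating system, 32 °C, 20 min. [32P]cAMP was isolated on Dowex/alumina columns. IC50 was fitted by non-linear regression and Kb calculated using 5-HT EC50.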

[27] = target: Muscarinic acetylcholine receptor M5 (Homo sapiens, UniProt P08912); assay: Binding affinity to muscarinic acetylcholine receptor M5
[28] = target: Alpha-2A adrenergic receptor (Homo sapiens, UniProt P08913); assay: Binding affinity to alpha2A adrenergic receptor
[29] = target: 5-hydroxytryptamine receptor 1B (Homo sapiens, UniProt P28222); assay: Binding affinity to 5HT1B receptor
[30] = target: Alpha-1A adrenergic receptor (Homo sapiens, UniProt P35348); assay: Binding affinity to alpha1A adrenergic receptor
[31] = Binding affinity to GABA receptor BDZ-site
[32] = target: 5-hydroxytryptamine receptor 7 (Homo sapiens, UniProt P34969); assay: Binding affinity to 5HT7 receptor
[33] = target: Muscarinic acetylcholine receptor M4 (Homo sapiens, UniProt P08173); assay: Binding affinity to muscarinic acetylcholine receptor M4
[34] = target: Muscarinic acetylcholine receptor M1 (Homo sapiens, UniProt P11229); assay: Binding affinity to muscarinic acetylcholine receptor M1
[35] = target: Muscarinic acetylcholine receptor M3 (Homo sapiens, UniProt P20309); assay: Binding affinity to muscarinic acetylcholine receptor M3
[36] = target: Alpha-2B adrenergic receptor (Homo sapiens, UniProt P18089); assay: Binding affinity to alpha2B adrenergic receptor
Sequence of Alpha-2B adrenergic receptor (P18089 whole entry): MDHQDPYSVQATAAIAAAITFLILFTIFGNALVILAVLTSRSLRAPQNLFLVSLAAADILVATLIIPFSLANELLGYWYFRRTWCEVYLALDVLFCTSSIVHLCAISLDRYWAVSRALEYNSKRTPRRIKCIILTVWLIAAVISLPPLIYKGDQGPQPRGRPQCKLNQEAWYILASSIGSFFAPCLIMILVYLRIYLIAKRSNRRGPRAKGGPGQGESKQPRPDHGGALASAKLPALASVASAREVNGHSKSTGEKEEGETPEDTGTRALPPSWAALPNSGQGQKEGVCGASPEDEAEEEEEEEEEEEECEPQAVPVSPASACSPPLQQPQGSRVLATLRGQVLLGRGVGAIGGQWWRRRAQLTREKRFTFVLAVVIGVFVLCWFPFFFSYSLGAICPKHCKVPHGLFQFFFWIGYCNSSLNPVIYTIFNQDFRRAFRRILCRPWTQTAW

T1 sequence (Q13639 whole entry): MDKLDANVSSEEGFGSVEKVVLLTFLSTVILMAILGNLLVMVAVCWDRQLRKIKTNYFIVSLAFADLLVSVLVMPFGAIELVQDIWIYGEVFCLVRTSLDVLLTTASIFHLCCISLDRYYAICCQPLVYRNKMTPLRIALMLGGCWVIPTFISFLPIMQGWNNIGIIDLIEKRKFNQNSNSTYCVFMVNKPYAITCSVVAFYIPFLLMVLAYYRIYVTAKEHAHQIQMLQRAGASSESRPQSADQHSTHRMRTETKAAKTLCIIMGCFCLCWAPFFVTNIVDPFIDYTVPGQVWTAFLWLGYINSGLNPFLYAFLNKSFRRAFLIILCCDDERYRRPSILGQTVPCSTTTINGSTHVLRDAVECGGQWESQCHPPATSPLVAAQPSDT
Sequence of Kappa-type opioid receptor (P41145 whole entry): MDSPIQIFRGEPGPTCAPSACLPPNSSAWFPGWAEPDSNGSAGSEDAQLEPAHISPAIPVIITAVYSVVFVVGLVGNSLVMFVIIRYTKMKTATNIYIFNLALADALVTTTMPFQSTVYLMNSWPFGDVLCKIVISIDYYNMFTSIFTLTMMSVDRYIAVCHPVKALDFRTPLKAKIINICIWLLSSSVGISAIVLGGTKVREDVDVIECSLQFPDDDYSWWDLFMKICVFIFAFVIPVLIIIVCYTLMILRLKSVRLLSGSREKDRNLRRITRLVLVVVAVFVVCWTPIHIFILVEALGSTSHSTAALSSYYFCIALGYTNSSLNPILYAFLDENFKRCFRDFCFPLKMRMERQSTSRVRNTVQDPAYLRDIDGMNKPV
Sequence of D(4) dopamine receptor (P21917 whole entry): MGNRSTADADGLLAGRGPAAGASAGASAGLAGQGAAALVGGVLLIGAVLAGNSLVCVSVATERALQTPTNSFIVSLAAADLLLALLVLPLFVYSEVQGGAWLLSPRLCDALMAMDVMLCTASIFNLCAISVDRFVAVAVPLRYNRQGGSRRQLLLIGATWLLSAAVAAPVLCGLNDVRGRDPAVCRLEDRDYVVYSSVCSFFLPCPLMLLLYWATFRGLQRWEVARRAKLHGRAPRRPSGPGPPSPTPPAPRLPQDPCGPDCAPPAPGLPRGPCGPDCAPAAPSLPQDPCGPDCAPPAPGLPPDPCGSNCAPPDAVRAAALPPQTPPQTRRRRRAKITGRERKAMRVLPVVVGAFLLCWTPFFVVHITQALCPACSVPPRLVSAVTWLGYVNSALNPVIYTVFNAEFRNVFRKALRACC
Sequence of 5-hydroxytryptamine receptor 2B (P41595 whole entry): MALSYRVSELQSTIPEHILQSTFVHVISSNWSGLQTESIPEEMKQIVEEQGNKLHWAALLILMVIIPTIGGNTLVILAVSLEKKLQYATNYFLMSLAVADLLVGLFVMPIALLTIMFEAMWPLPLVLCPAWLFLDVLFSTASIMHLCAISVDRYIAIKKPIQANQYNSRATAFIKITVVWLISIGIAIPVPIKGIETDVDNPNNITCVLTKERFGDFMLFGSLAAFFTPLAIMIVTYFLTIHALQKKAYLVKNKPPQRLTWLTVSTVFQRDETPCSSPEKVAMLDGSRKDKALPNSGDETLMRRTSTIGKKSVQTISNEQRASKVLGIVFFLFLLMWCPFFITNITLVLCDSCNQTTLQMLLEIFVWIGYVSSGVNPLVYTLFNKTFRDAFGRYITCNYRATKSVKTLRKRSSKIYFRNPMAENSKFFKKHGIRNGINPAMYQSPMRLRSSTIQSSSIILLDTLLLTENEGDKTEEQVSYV
Sequence of 5-hydroxytryptamine receptor 6 (P50406 whole entry): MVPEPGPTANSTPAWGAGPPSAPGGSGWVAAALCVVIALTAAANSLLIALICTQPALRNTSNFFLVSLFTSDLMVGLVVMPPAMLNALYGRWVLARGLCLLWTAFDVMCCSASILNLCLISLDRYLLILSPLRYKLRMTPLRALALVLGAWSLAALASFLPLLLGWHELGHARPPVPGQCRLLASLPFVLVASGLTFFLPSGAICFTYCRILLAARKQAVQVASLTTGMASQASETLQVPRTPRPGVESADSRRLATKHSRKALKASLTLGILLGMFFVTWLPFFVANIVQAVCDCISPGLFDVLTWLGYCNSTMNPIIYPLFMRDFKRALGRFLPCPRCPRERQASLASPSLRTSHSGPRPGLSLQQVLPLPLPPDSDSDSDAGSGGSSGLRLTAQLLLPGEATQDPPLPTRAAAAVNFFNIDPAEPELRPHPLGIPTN
Sequence of Beta-2 adrenergic receptor (P07550 whole entry): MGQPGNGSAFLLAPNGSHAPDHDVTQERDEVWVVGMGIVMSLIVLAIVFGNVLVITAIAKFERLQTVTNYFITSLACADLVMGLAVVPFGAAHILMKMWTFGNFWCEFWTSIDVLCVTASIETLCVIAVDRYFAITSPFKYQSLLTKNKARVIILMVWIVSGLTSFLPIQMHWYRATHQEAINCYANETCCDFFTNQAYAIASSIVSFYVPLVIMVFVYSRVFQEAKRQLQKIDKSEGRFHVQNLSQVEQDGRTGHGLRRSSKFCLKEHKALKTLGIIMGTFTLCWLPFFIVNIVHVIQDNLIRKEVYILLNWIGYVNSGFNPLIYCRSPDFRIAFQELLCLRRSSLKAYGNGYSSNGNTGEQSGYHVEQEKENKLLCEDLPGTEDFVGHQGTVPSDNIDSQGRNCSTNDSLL
Sequence of 5-hydroxytryptamine receptor 1B (P28222 whole entry): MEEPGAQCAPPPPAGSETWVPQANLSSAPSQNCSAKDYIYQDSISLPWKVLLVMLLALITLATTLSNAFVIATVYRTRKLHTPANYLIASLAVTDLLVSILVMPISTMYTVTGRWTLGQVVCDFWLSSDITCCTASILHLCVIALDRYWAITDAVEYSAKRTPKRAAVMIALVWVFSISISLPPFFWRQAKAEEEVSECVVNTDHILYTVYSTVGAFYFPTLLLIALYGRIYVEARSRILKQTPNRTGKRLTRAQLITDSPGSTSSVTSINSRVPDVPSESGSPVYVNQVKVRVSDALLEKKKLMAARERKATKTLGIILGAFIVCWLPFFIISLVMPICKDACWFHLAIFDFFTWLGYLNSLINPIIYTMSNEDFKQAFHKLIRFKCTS
Sequence of Mu-type opioid receptor (P35372 whole entry): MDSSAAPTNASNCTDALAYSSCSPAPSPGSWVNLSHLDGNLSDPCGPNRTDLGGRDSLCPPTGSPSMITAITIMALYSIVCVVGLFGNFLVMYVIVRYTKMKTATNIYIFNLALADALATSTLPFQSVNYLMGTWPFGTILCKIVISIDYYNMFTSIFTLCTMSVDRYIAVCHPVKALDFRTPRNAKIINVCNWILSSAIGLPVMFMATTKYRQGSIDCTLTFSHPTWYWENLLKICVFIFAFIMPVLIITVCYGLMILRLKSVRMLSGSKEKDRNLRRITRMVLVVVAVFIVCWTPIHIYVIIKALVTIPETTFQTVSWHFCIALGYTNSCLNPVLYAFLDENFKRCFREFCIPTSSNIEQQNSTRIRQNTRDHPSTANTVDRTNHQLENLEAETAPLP
Sequence of Histamine H3 receptor (Q9Y5N1 whole entry): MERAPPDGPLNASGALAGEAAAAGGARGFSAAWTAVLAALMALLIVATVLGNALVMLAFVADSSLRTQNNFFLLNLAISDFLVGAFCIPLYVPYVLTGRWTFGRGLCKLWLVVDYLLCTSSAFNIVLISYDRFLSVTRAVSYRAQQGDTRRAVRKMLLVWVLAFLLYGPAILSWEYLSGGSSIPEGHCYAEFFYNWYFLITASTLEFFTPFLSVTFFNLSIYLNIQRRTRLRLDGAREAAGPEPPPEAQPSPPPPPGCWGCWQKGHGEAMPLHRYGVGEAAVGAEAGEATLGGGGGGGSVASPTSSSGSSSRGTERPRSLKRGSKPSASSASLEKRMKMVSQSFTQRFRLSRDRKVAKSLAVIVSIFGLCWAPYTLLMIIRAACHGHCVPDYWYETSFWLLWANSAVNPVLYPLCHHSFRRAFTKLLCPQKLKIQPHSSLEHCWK
Sequence of 5-hydroxytryptamine receptor 2C (P28335 whole entry): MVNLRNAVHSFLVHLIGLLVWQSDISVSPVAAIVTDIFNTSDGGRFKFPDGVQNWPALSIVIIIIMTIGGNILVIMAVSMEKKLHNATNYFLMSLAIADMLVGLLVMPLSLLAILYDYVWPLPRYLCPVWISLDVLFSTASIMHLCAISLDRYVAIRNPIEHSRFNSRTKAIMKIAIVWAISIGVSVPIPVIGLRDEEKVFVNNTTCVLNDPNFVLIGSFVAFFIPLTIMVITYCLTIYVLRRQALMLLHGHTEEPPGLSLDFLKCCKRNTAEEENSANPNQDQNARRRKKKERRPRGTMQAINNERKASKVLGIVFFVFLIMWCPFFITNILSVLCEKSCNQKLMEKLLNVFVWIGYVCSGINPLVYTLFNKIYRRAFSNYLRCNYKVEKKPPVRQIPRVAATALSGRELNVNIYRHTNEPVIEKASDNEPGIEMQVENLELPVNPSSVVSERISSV
Sequence of Sigma non-opioid intracellular receptor 1 (Q99720 whole entry): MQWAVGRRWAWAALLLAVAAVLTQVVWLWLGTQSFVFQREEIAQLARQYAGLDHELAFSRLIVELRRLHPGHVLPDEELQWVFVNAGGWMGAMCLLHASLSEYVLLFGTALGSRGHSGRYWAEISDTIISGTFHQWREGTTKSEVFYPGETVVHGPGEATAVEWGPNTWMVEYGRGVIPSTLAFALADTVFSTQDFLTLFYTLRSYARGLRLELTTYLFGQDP

COC(=O)CCCCCN1CCC(CNC(=O)c2c3n(c4ccccc24)CCCO3)CC1
3.16 µM: Ki [2] | Ki (Histamine H2 receptor)
0.000107 µM: Ki [10]
2.2: logD [24]
< 5: pKi [4] | pKi [6] | pKi [31]
0.398 µM: Ki [14]
6.31 µM: Ki [23]
2.51 µM: Ki [7] | Ki [8]
0.316 µM: Ki [5]
> 10 µM: Ki [1] | Ki (D(3) dopamine receptor) | Ki (D(4) dopamine receptor) | Ki (D(1B) dopamine receptor) | Ki [3] | Ki (Mu-type opioid receptor) | Ki (D(1A) dopamine receptor) | Ki [9] | Ki (D(2) dopamine receptor) | Ki [11] | Ki [12] | Ki [13] | Ki [15] | Ki [16] | Ki [17] | Ki (Histamine H3 receptor) | Ki [18] | Ki [19] | Ki [20] | Ki (Histamine H4 receptor) | Ki [21] | Ki [22] | Ki [25] | Ki [27] | Ki [28] | Ki [29] | Ki [30] | Ki [32] | Ki [33] | Ki [34] | Ki [35]
1.26 µM: Ki (Histamine H1 receptor) | Ki [36]
9.13: pKb [26]

From ChEMBL document CHEMBL1629440, “Synthesis and pharmacological properties of novel hydrophilic 5-HT4 receptor antagonists” (Bioorg Med Chem, 2010)
